In brackets after ≈: the same amount, converted by molar mass.
Tests used:
[1] = target: T1, Muscarinic acetylcholine receptor M1 (Homo sapiens) (UniProt P11229); conditions: at 100 µM
T1 sequence (whole entry): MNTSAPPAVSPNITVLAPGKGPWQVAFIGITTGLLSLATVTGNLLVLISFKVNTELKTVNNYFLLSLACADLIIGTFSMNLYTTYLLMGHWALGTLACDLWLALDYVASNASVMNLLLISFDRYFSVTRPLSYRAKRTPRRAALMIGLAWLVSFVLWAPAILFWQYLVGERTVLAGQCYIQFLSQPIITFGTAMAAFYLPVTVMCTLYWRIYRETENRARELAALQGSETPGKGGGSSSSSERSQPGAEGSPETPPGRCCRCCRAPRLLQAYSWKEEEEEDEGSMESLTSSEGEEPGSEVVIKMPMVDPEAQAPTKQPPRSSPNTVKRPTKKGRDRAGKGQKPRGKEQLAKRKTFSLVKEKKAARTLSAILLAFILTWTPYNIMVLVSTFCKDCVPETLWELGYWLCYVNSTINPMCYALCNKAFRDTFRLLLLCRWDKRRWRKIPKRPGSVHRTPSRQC

[2] = Solubility in Kreb-Heinsleit buffer.; assay type: physicochemical
[3] = Solubility in deionized water.; assay type: physicochemical; conditions: read-out: S
[4] = target: T2, Muscarinic acetylcholine receptor M4 (Homo sapiens, UniProt P08173); assay: Agonist activity against M4 muscarinic receptor expressed in RBL-2H3 Mast cells.; assay type: functional, cell-based
T2 sequence (P08173 whole entry): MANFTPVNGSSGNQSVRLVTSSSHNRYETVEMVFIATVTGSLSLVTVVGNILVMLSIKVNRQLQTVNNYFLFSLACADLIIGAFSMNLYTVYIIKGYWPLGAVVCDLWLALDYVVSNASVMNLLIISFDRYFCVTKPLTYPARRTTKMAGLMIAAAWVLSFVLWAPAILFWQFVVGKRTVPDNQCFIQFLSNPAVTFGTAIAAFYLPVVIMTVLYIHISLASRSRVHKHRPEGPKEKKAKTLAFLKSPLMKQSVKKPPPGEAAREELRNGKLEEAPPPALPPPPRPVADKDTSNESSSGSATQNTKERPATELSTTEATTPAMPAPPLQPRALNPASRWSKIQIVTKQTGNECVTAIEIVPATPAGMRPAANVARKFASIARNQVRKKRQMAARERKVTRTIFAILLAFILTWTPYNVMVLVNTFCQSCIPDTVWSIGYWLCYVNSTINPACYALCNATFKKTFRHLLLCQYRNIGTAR
Outline: (§1)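 RBL-2H3 mast cell subclone stably transfected with human M4 receptor (>1 × 10^5 receptors/cell). Agonist action read as degranulation, i.e. hexosaminidase released into the supernatant, following earlier M1 methods. Dose-response data fit to a one-site stimulation model for Smax and EC50.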

[5] = Maximum release of beta-hexosaminidase was determined as a measure of degranulation; assay type: functional; set-up: reference not given here
Outline: as §1

[6] = target: T3, Muscarinic acetylcholine receptor M5 (Homo sapiens) (UniProt P08912); assay: Maximal level of stimulation as a percentage above basal levels.; assay type: functional
T3 sequence (whole entry): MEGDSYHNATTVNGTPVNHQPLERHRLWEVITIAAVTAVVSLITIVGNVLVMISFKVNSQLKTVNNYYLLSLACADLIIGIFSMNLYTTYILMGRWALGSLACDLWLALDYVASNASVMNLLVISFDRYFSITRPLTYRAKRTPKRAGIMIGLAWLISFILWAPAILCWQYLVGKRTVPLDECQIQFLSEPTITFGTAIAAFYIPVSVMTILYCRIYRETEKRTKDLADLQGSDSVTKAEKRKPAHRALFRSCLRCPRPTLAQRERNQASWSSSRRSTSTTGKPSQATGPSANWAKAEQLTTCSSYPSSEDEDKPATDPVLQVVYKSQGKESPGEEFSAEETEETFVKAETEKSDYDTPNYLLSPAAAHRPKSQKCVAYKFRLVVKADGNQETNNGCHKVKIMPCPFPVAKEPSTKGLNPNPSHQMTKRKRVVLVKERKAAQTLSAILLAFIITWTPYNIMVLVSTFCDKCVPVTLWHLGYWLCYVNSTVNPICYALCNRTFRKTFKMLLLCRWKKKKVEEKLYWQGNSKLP

[7] = target: T4, Muscarinic acetylcholine receptor M1 (Homo sapiens, UniProt P11229); assay: Agonistic activity against M1 muscarinic receptor expressed in A9 L cells.; assay type: functional, cell-based, A9L
T4 sequence (P11229 whole entry): T1 sequence (whole entry)

[8] = target: T4, Muscarinic acetylcholine receptor M1; assay: (§2) Binding affinity towards M1 muscarinic receptor expressed in A9 L cells by displacing [3H](R)-QNB radioligand.
[9] = target: T4, Muscarinic acetylcholine receptor M1; assay: Agonistic activity against M1 muscarinic receptor expressed in NIH 3T3 cells; assay type: functional, cell-based, NIH3T3
[10] = target: T4, Muscarinic acetylcholine receptor M1; assay: as §2; assay type: cell-based, L929
Outline: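 Competition binding on A9 L cell membrane homogenates (human M1) with 0.1 nM [3H]-(R)-QNB and 14 test-ligand concentrations, 0.01 nM to 3 mM. Buffer 25 mM sodium phosphate pH 7.4 with 5 mM MgCl2, 2 h at room temperature.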

[11] = target: T1, Muscarinic acetylcholine receptor M1 (Homo sapiens); assay: Agonist activity at M1 receptor coupled to phosphoinositide metabolism at 100 uM expressed as percent stimulation above basal levels relative to carbachol response; assay type: functional
Outline: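 Stably transfected A9 L cells (and/or NIH 3T3) expressing human M1 receptor; agonist-stimulated accumulation of [3H]-inositol phosphates measured at 100 µM test ligand. […] Mean (SEM) of two to five assays per compound.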

[12] = target: T2, Muscarinic acetylcholine receptor M4; assay: Agonist activity against human M4 muscarinic receptor expressed in RBL-2H3 Mast cells; assay type: functional, cell-based
Outline: as §1

PI metabolism [1] | EC50 [4] | Max release [5] | EC50 [7] | Ki [8] | SMILES | also measured
< 10% |  |  |  |  | CN1CCC=C(c2nsnc2OCCOCCOCCOc2nsnc2C2=CCCN(C)C2)C1 | 
76% | 1.1 µM | 24% |  |  | CN1CCC=C(c2nsnc2OCCCCCCCCCCOc2nsnc2C2=CCCN(C)C2)C1 | solubility [2]: 0.004 mg/mL (≈ 0.00751 mM); solubility [3]: 25 mg/mL (≈ 46.9 mM)
 |  |  |  |  | CC(=O)OCC[N+](C)(C)C | Smax [6]: 99%
 |  | 87% |  |  | C[N+](C)(C)CCOC(N)=O | Smax [6]: 110%
 | 0.0006 µM | 61% | 2.1 µM | 0.00032 µM | CN1CCC=C(c2nsnc2SCCCCCCCCCCSc2nsnc2C2=CCCN(C)C2)C1 | 
 | 0.001 µM | 54% | 13 µM | 0.00069 µM | CN1CCC=C(c2nsnc2SCCCCCCCCCCCCSc2nsnc2C2=CCCN(C)C2)C1 | 
21% |  |  |  |  | CN1CCC=C(c2nsnc2OCCCCOc2nsnc2C2=CCCN(C)C2)C1 | 
47% |  |  |  |  | CCCCCCOc1nsnc1C1=CCCN(C)C1 | 
18% | > 100 µM | 3% |  |  | CN1CCC=C(c2nsnc2OCCCCCCOc2nsnc2C2=CCCN(C)C2)C1 | 
 | 0.0047 µM | 29% | 1.5 µM | 0.00057 µM | CN1CCC=C(c2nsnc2SCCCCCCCCCCCSc2nsnc2C2=CCCN(C)C2)C1 | 
 |  |  | 0.18 µM | 0.0076 µM | CN1CCC=C(c2nsnc2SCCCCCCCSc2nsnc2C2=CCCN(C)C2)C1 | 
< 10% |  |  |  | 0.0015 µM | CN1CCC=C(c2nsnc2OCCOCCOCCOCCOCCOc2nsnc2C2=CCCN(C)C2)C1 | 
 |  |  | 0.35 µM | 0.0012 µM | CN1CCC=C(c2nsnc2SCCCSc2nsnc2C2=CCCN(C)C2)C1 | 
21% |  |  |  |  | CN1CCC=C(c2nsnc2OCCCOc2nsnc2C2=CCCN(C)C2)C1 | 
 |  |  | 0.57 µM | 0.00093 µM | CN1CCC=C(c2nsnc2SCCCCSc2nsnc2C2=CCCN(C)C2)C1 | 
27% | 20 µM | 61% |  | 0.00084 µM | CN1CCC=C(c2nsnc2OCCCCCCCCCOc2nsnc2C2=CCCN(C)C2)C1 | 
< 10% |  |  |  | 0.0019 µM | CN1CCC=C(c2nsnc2OCCOCCOCCOCCOCCOCCOc2nsnc2C2=CCCN(C)C2)C1 | 
8.2% | > 100 µM | 1% |  |  | CN1CCC=C(c2nsnc2OCCCCCCCCOc2nsnc2C2=CCCN(C)C2)C1 | 
 |  |  | 0.12 µM | 0.017 µM | CN1CCC=C(c2nsnc2SCCCCCCCCCSc2nsnc2C2=CCCN(C)C2)C1 | 
-3% | > 100 µM | 4% |  |  | CN1CCC=C(c2nsnc2OCCCCCCCOc2nsnc2C2=CCCN(C)C2)C1 | 
 |  |  | 0.079 µM | 0.014 µM | CN1CCC=C(c2nsnc2SCCCCCSc2nsnc2C2=CCCN(C)C2)C1 | 
-1% |  |  |  |  | CN1CCC=C(c2nsnc2OCCCCCOc2nsnc2C2=CCCN(C)C2)C1 | 
 |  |  | 0.59 µM | 0.00087 µM | CN1CCC=C(c2nsnc2SCCCCCCSc2nsnc2C2=CCCN(C)C2)C1 | 
 |  |  | 0.44 µM | 0.02 µM | CN1CCC=C(c2nsnc2SCCSc2nsnc2C2=CCCN(C)C2)C1 | 
84% | 0.0014 µM | 57% |  | 0.0016 µM | CN1CCC=C(c2nsnc2OCCCCCCCCCCCCOc2nsnc2C2=CCCN(C)C2)C1 | solubility [2]: 0.0017 mg/mL (≈ 0.00303 mM); solubility [3]: 20 mg/mL (≈ 35.7 mM)
 |  |  |  |  | CN1CCC=C(c2nsnc2OCCOCCOc2nsnc2C2=CCCN(C)C2)C1 | Ki [10]: 0.0049 µM; Stimulation [11]: < 10%
 |  | 39% |  |  | CN1CCC=C(c2nsnc2OCCOc2nsnc2C2=CCCN(C)C2)C1 | Stimulation [11]: 50%; EC50 [12]: 3.9 µM
 |  |  | 0.92 µM | 0.005 µM | CN1CCC=C(c2nsnc2SCCCCCCCCSc2nsnc2C2=CCCN(C)C2)C1 | 

SMILES | PI metabolism [1] | EC50 [4] | Max release [5] | EC50 [7] | Ki [8] | also measured
CN1CCC=C(c2nsnc2OCCOCCOCCOCCOc2nsnc2C2=CCCN(C)C2)C1 | 56% | 0.0052 µM | 43% |  |  | solubility [2]: 0.02 mg/mL (≈ 0.0362 mM); solubility [3]: > 1000 mg/mL; EC50 [9]: 0.29 µM; Smax [6]: -3.7%
